Measurements collected from several papers.
Compare with care: the assays were run in different laboratories. pIC50: −log10 of the molar value. Values after ≈ are worked out from the molar mass of the structure shown.

The pIC50 of COc1cccc(-c2nc3ncccn3c2NC(C)(C)CC(C)(C)C)c1 is reported as 4.77 (Leishmania amazonensis; parasite growth, MTT; 72 h, promastigote).
O=C(Nc1ccccc1-c1ccc(F)c(F)c1)c1nccnc1C(F)(F)F gave an EC50 of 0.2 µg/mL (≈ 0.527 µM) (Rhizoctonia solani; microbial growth).
COc1ccc([S+]([O-])c2ccccc2)c(OC)c1OC (stereo not shown) has a pIC50 of 4.20 (Leishmania braziliensis; parasite growth, MTT; 24 h, promastigote).
The viability of Clc1ccccc1-c1ccc(CNCC2(N3CCCC3)COC2)o1 is reported as 80.6% (GBM6; cell growth or viability; 30 µM, 48 h).
CN1CCCC(CN2CCN(Cc3ccc(-c4cccc(-c5nc6ccccc6[nH]5)c4)cc3)CC2)C1 (stereo not shown) gave a pIC50 of less than 5.00 (HEK293; cell growth or viability).
CC1=NN(CNC(=O)c2ccccc2)C(=O)C1=NNn1c(-c2ccccc2)nc2ccccc2c1=O has an MIC of 104 µM (≈ 49.8 µg/mL) (Trichophyton rubrum; microbial growth, broth dilution).
The viability of FC1CCN(C2(CNCc3ccc(-c4ccccc4Cl)o3)COC2)C1 (stereo not shown) is reported as 47.4% (GBM6; cell growth or viability; 30 µM, 48 h).
For Cc1[nH]cc(Br)c(=O)c1-c1ccc(Oc2ccccc2)cc1, the pIC50 was less than 5.00 (HEK293; cell growth or viability).
The MIC of O=C1NN=C(N=Cc2ccc(O)cc2O)C1=NNn1c(-c2ccccc2)nc2ccccc2c1=O is reported as 53.5 µM (≈ 25 µg/mL) (Trichophyton rubrum; microbial growth, broth dilution).
COc1ccc([S+]([O-])c2ccc(OC)c(OC)c2OC)cc1 (stereo not shown) has a pIC50 of 4.82 (Leishmania braziliensis; parasite growth, MTT; promastigote).
CCOC(=O)c1cn(CC)c2cc(N3CCCCCC3)c(F)cc2c1=O has a pIC50 of less than 5.00 (HEK293; cell growth or viability).
For CC(C)(C)Nc1c(-c2ccc3c(c2)OCO3)nc2ncccn12, the pIC50 was less than 4.00 (Leishmania amazonensis; parasite growth, MTT; 72 h, promastigote).
COc1ccc(Oc2ccc(-c3c(C)[nH]c(C)c(Cl)c3=O)cc2)cc1 gave a pIC50 of less than 5.00 (HEK293; cell growth or viability).
With CC1=NN(CNC(=O)c2ccccn2)C(=O)C1=NNn1c(-c2ccccc2)nc2ccccc2c1=O the MIC was 104 µM (≈ 50 µg/mL) (Trichophyton rubrum; microbial growth, broth dilution).
With CCCCc1nc2ncccn2c1NC(C)(C)CC(C)(C)C the pIC50 was 4.32 (Leishmania amazonensis; parasite growth, MTT; 72 h, promastigote).
Cc1[nH]c(C)c(-c2ccc(OCCCCSc3ccncc3)cc2)c(=O)c1Br gave a pIC50 of less than 5.00 (HEK293; cell growth or viability).
